Experimental findings from ChEMBL document CHEMBL4513216, “Probing the Open Global Health Chemical Diversity Library for Multistage-Active Starting Points for Next-Generation Antimalarials” (ACS Infect Dis, 2020) are described below.

A short description of this data set: Toxicity liver stage against HepG2, at 10uM. It is filed as cell-based. Set-up: test concentration 10 uM, cell line HepG2-A16-CD81EGFP. To be noted: human, HepG2-A16-CD81EGFP cells; read-out: INHIBITION
The essentials: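 Uninfected HepG2-A16-CD81EGFP cells, 3 × 10^3 per well, 1536-well, plated on prespotted compound at 10 μM final, parasite-free screening media added to match infected plates; puromycin 10 μM positive, DMSO 0.5% negative; run in parallel with 48 h PbLuc assay at 37 °C, 5% CO2; viability by CellTiter-Glo luminescence, normalized to controls.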
On to `COc1cc(C)c2c(c1C)C[C@H]([C@H](C)C(=O)O)CC2`, for which the cytotoxicity at 10 µM is -0.95%.
On to `O=C(NC[C@H]1C[C@@H]2CCN1C[C@@H]2CN1CCOCC1)Nc1ccccc1`, for which the cytotoxicity at 10 µM is 5.96%.
On to `COCC(=O)N[C@H](C)c1onc(-c2ccc(Cl)cc2)c1C(=O)O`, for which the cytotoxicity at 10 µM is -5.61%.
Under `COC(=O)[C@@H]1Cc2ncn(C)c2CN1S(=O)(=O)c1ccc(Cl)cc1` stands 4.67%; under `CN1C(=O)C(C)(C)COc2cc(NS(=O)(=O)c3ccccc3F)ccc21`, -5.08%.
For `O=C(Nc1cccnc1)c1noc2c1CN(S(=O)(=O)C1CC1)CC2` the value was 7.06%.
Turning to `CS(=O)(=O)N1CCN(c2ccc3ccc(C(=O)NC4CC4)cn23)CC1`, the cytotoxicity at 10 µM is -0.39%.
Turning to `Cc1cccc(CN2C(=O)CCC23CCN(Cc2ccoc2)CC3)n1`, the cytotoxicity at 10 µM was found to be 2.82%.
Under `CN1CCN(C[C@H]2OC[C@@H]3CCN(Cc4ccsc4)C[C@@H]32)CC1` stands -2.19%; under `COCCN1CC[C@]2(CN(C(=O)c3cccs3)C[C@H]2C)C1=O`, 3.47%; under `CO[C@H]1CO[C@@]2(CCCN(C(=O)C3=CCCCC3)C2)C1`, -9.95%.
Consider `CCN(C)c1ncnc2c1CCN(C(=O)c1ccno1)CC2`, for which the cytotoxicity at 10 µM is -10%.
Under `CCc1noc(C2CCCCN2C(=O)c2cc(C)on2)n1` (stereo unspecified) stands 5.67%; under `COc1cc(NCc2cccnc2)c(-c2nn[nH]n2)cc1OC`, 7.88%; under `CC(=O)N1CCC(c2ncc(C(=O)Nc3ccccc3)c(C)n2)CC1`, 5.91%.
For `Fc1ccccc1CN1CCC[C@@H](Cn2nnc(-c3cccs3)n2)C1` the value was 4.77%; for `CCC(=O)N1CCCCC1c1nc(N(C)C)ncc1-c1cc(C)no1` (stereo unspecified), 5.69%; for `CC(C)c1cc(C(=O)N2CCC3(CCc4ccccc4C(=O)N3)C2)on1` (stereo unspecified), 2.53%.
With `CC(C)NC(=O)C1CCc2nnc(CNC(=O)c3ccc(Cl)cc3Cl)n21` (stereo unspecified), the cytotoxicity at 10 µM worked out at 5.84%.
Under `COc1c(CNCCc2c[nH]c3ccccc23)c(C(C)C)nn1C` stands 3.41%; under `Cn1cccc1CNCC1CCCn2cc(C(C)(C)C)nc21` (stereo unspecified), -19.8%.
For `Cc1ccccc1CCCN1CCS(=O)(=O)CC1C` (stereo unspecified) the value was 1.57%; for `CCc1nnc(CS(=O)(=O)c2ccc(C)c(C)c2)n1C`, 0.617%.
On to `Cc1cc(C(NC(=O)CNS(C)(=O)=O)C(C)C)c(C)s1` (stereo unspecified), for which the cytotoxicity at 10 µM was 5.2%.
As for `CN(CCCOc1ccc(F)cc1)S(=O)(=O)c1cnn(C)c1`, the cytotoxicity at 10 µM is -0.336%.
For `CC(NCc1ccc(OCC(N)=O)cc1)c1ccc2c(c1)CCCC2` (stereo unspecified) the value was -0.699%; for `CC(C)c1noc(CCC(=O)N2CCN(C)CC2c2ccccc2)n1` (stereo unspecified), -5.3%; for `CNC(=O)CCNC(=O)c1cc(Br)c2c(c1)OCCO2`, 3.82%.
Under `Cn1cc(N2CCC(NC(=O)c3c(F)cccc3Cl)C2=O)cn1` (stereo unspecified) stands 0.91%.
Under `Cc1[nH]ncc1CCCNC(=O)Nc1ccc(S(C)(=O)=O)nc1` stands -3.71%; under `Cc1nc(C)n(CC2CCCN2Cc2coc(-c3cccs3)n2)n1` (stereo unspecified), -9.61%.
`Cc1ccc(C(=O)N2CCCC(CNS(=O)(=O)C(C)C)C2)cc1` (stereo unspecified): the cytotoxicity at 10 µM was -1.42%.
As for `O=C(NCCc1ccccc1Cl)NCC1(O)CCSC1` (stereo unspecified), the cytotoxicity at 10 µM is -6.17%.
Under `COc1ccnc(N2CCN(C(C)c3nc(C)no3)CC2)n1` (stereo unspecified) stands -1.33%; under `NC(=O)c1ccc(OCC(=O)NC2CCc3c(F)cccc32)cc1` (stereo unspecified), 14.4%; under `CCN1CCN(C(=O)C(C)N2CCc3cncnc3C2)CC1` (stereo unspecified), -10.9%.
For `CCCNC(=O)CCC(=O)N1CCC(c2n[nH]c(C3CC3)n2)CC1`, the cytotoxicity at 10 µM is -3.82%.
On to `CNC(=O)COc1cccc(CNCc2c(C)noc2C)c1`, for which the cytotoxicity at 10 µM is -10.3%.
As for `Cc1ccc(N2CCCN(C(=O)c3n[nH]c4c3CCC4)CC2)nn1`, the cytotoxicity at 10 µM is 3.81%.
For `c1ccc(CCN2CC(n3cccn3)C2)nc1`, the cytotoxicity at 10 µM was -0.2%.
Under `COc1cc(C)c(CNC(C)c2nc(C)cs2)cc1OC` (stereo unspecified) stands 2.58%; under `COc1ccccc1OCC(=O)N1CCN(Cc2noc(C)n2)CC1`, 3.82%; under `Cc1ccc(C2CSCCN2C(=O)c2ccsc2)o1` (stereo unspecified), 1.68%.
Take `O=C(c1ccoc1)N1Cc2cnn(CC3CC3)c2C(COCC2CC2)C1` (stereo unspecified): the cytotoxicity at 10 µM was -6.98%.
On to `CCOc1ccc(Cl)cc1C(C(=O)O)N1CCOCC1` (stereo unspecified), for which the cytotoxicity at 10 µM is -0.924%.
With `Cc1cccc2[nH]c(COCC(=O)N3CCCn4cncc4C3)nc12`, the cytotoxicity at 10 µM stood at 2.03%.
For `CC(C)(C)c1ccc(-n2ncc3c2CCCC3N)cc1` (stereo unspecified) the value was -0.711%.
Turning to `CCC(NC(=O)CCNC(=O)c1ccccc1F)c1cc(C)ccn1` (stereo unspecified), the cytotoxicity at 10 µM is -11.4%.
Consider `O=C(O)C(c1ccc2c(c1)OCO2)N1CCC(O)(c2cccnc2)CC1` (stereo unspecified), for which the cytotoxicity at 10 µM was 19.7%.
Consider `CCc1nnc(N2CCN(CCc3ccccc3)C(=O)C2)o1`, for which the cytotoxicity at 10 µM was -1.01%.
Under `COc1cc(F)c(C(=O)NCc2cc(C)on2)c(F)c1` stands -0.376%.
Under `CCCN1CCC(CC(=O)NCc2cc(C)nn2C)CC1` stands -12.4%; under `CCc1ccc(S(=O)(=O)N2CC[C@@](O)(CCOC)[C@H](C)C2)cc1`, 6.8%.
Under `Cc1cc(CC(C)NC2CCSCC2)[nH]n1` (stereo unspecified) stands 1.08%.
Regarding `CCCn1ncc(C(=O)N(C)Cc2n[nH]c3c2CCC3)c1C`, the cytotoxicity at 10 µM was 0.213%.
As for `Cc1cc(F)ccc1OC1(C(=O)O)CCN(Cc2c[nH]cn2)CC1`, the cytotoxicity at 10 µM was 1.18%.
For `Cc1ccc(S(=O)(=O)N2C[C@H](C3CC3)[C@@H](N)C2)cc1F` the value was -3.25%; for `Cn1ncc2c(N3CC(N4CCCCC4)C3)nc(-c3ccncc3)nc21`, 5.18%.
`COc1ccc(C(C(=O)O)N(C)CCN2CCOCC2)c(C)c1` (stereo unspecified): the cytotoxicity at 10 µM was 2.66%.
As to `CC(=O)CN1CCC2(CC1)c1ccccc1[C@@H](N1CCSCC1)[C@@H]2O`, the cytotoxicity at 10 µM is -27.1%.
With `Cc1noc(CN(C)CC2(O)CCCN(CCC3CCCCC3)C2=O)n1` (stereo unspecified), the cytotoxicity at 10 µM was -3.73%.
With `CN(C)C(=O)c1cccnc1-c1ccc2c(c1)OCO2`, the cytotoxicity at 10 µM was found to be 1.58%.
As for `CN(Cc1ccccc1)c1ncccc1CNC1CCC1`, the cytotoxicity at 10 µM stood at 13.5%.
Under `Cc1nc2ccc(C(=O)N3CCN(CCO)[C@@H]4CS(=O)(=O)C[C@@H]43)cc2o1` stands -1.32%; under `O=C(NCCc1ccncc1)c1cccc(S(=O)(=O)NC2CCOC2)c1` (stereo unspecified), 4.93%.
On to `CSCCC(=O)N1C[C@@H](C)[C@](O)(C(C)C)C1`, for which the cytotoxicity at 10 µM amounted to 0.68%.
Regarding `CC(C)(C)c1oc(C(N)=O)cc1CN1CCOC(C(F)(F)F)C1` (stereo unspecified), the cytotoxicity at 10 µM is -4.81%.
For `O=C1N(CCO)CCCC12CCN(Cc1noc(C3CCCC3)n1)C2` (stereo unspecified), the cytotoxicity at 10 µM is -0.973%.
For `COc1cccc(S(=O)(=O)N2CCCCC2CCN2CCOCC2)c1` (stereo unspecified) the value was -5.31%; for `CCC(Nc1nccc(C2CCCC2)n1)c1ccccn1` (stereo unspecified), -126%.
`CN(Cc1cc[nH]n1)C(=O)c1ccc2c(c1)nc(N1CC[C@H](O)C1)n2C`: the cytotoxicity at 10 µM stood at 4.43%.
Under `CN1CCN(C(=O)c2cccc(CN3CCOCC3)c2)CC1` stands 2.46%; under `COc1cccc(OC)c1OCCn1c(C)c(C)oc1=O`, 9.61%; under `CCS(=O)(=O)N1CCC(c2nnc(CN3CCCC3)n2C2CC2)CC1`, 14.9%.
Under `O=C(c1ccc(F)cc1F)N1C[C@@H](O)[C@H](N2CCOCC2)C1` stands -1.37%; under `O=C1NCCN1C1CCN(CCOc2ccccc2Cl)CC1`, -6.69%.
Turning to `CCC(C)NC(=O)CCNC(=O)Nc1ccc(-n2cncn2)c(F)c1` (stereo unspecified), the cytotoxicity at 10 µM was -0.22%.
With `CC(C)c1nc(C2CCCN2Cc2ccccc2C#N)no1` (stereo unspecified), the cytotoxicity at 10 µM is -7.62%.
Turning to `O=C(CS(=O)(=O)CC1CCCCC1)NC1CCCCNC1=O` (stereo unspecified), the cytotoxicity at 10 µM was -10.6%.
For the compound `Cc1oc(C)c(C(=O)NCc2ccccn2)c1C`, the cytotoxicity at 10 µM was -0.729%.
For `Cc1nnc2n1CCN(C(=O)c1cc(Cl)c[nH]1)C2`, the cytotoxicity at 10 µM was -5.87%.
Consider `CCc1nnc2n1CCN(C(=O)Cc1csc(-c3ccco3)n1)C2`, for which the cytotoxicity at 10 µM was -8.7%.
Under `CCc1nnc2n1CCN(C(=O)c1ccc(C(F)(F)F)nc1C)C2` stands -7.28%; under `CCc1nc(CN(CC(N)=O)C(C)C)cs1`, -8.62%; under `CCc1n[nH]c(C2CN(C(=O)c3cnns3)CCO2)n1` (stereo unspecified), -3.43%.
Under `Cc1cnn(CC2CCCN2C(=O)c2cccc(-n3cnnn3)c2)c1` (stereo unspecified) stands -4.3%.
Under `CCc1[nH]ncc1C(=O)N1CCCC(n2cccn2)C1` (stereo unspecified) stands 4.62%; under `c1cnn(CC2CN(CC3CCCC3)CCO2)c1` (stereo unspecified), -2.55%.
For `CC(C)COC(C)C(=O)NCc1cc(F)cc(F)c1` (stereo unspecified), the cytotoxicity at 10 µM came out at 3.37%.
As to `COc1cccc(N2C(=O)CC3(CCNCC3)C2=O)c1`, the cytotoxicity at 10 µM came to 2.67%.
Under `Cn1cc(N2C(=O)CC[C@@H]3[C@H]2CCN3Cc2nccs2)cn1` stands 8.62%; under `COCC1COCCC12CCN(Cc1nccs1)CC2` (stereo unspecified), 2.31%; under `c1ccc(CN2CC[C@@H]3O[C@@H](COCC4CCOCC4)CC[C@@H]32)nc1`, -1.98%.
On to `Cc1nc(CN2CCO[C@@H]3CN(Cc4ccsc4)C[C@@H]3C2)cs1`, for which the cytotoxicity at 10 µM is 2.99%.
Regarding `COCCN1CCc2ncnc(NC(C)C)c2CC1`, the cytotoxicity at 10 µM was determined as 2.13%.
For `O=C(CCn1cncn1)N1C[C@@H]2CC[C@H]1CN(Cc1ccncc1)C2` the value was 9.53%.
